Calls of active or inactive are those of the source.
Legend:
[1] = test system: Mus musculus; test: Anticonvulsant activity in albino CF1 mouse assessed as protection against 6 Hz psychomotor seizure at 100 mg/kg, ip after 4 hrs by minimal clonic seizure test; assay type: functional, organism-based; design: dose 100 mg/kg
Procedure, shortened: (§1)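 Male albino CF No. 1 mice, 18–25 g. Compound dissolved in saline or suspended in 0.5% methylcellulose and given ip beforehand. Corneal stimulation with 0.2 ms monopolar rectangular pulses at 6 Hz for 3 s from a constant-current device. Mice restrained during stimulation, then released and observed for the minimal clonic seizure and automatistic behaviour.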

[2] = test system: Mus musculus; test: Anticonvulsant activity in albino CF1 mouse assessed as protection against 6 Hz psychomotor seizure at 100 mg/kg, ip after 2 hrs by minimal clonic seizure test; assay type: functional, organism-based; design: dose 100 mg/kg; procedure, shortened: as §1
[3] = test system: Mus musculus; test: Anticonvulsant activity in albino CF1 mouse assessed as protection against 6 Hz psychomotor seizure at 100 mg/kg, ip after 1 hr by minimal clonic seizure test; assay type: functional, organism-based; design: dose 100 mg/kg; procedure, shortened: as §1
[4] = test system: Mus musculus; test: Anticonvulsant activity in albino CF1 mouse assessed as protection against 6 Hz psychomotor seizure at 100 mg/kg, ip after 0.5 hr by minimal clonic seizure test; assay type: functional, organism-based; design: dose 100 mg/kg; procedure, shortened: as §1
[5] = test system: Mus musculus; test: Anticonvulsant activity in albino CF1 mouse assessed as protection against 6 Hz psychomotor seizure at 100 mg/kg, ip after 0.25 hr by minimal clonic seizure test; assay type: functional, organism-based; design: dose 100 mg/kg; procedure, shortened: as §1
[6] = test system: Mus musculus; test: Anticonvulsant activity in albino CF1 mouse assessed as protection against subcutaneous metrazol-induced seizures at 30 to 300 mg/kg, ip after 0.5 to 4 hrs; assay type: functional, organism-based
Procedure, shortened: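 CF No. 1 male mice dosed ip at 30, 100 or 300 mg/kg (saline or 0.5% methylcellulose), then given pentetrazole 85 mg/kg sc as 0.5% solution in posterior midline. Watched 30 min. Protection means no threshold seizure (single clonic spasm episode of at least 5 s). Expressed as protected/tested.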

[7] = test system: Mus musculus; test: Neurotoxicity in albino CF1 mouse assessed as minimal motor impairment at 30 mg/kg, ip after 0.5 hr by rotorod test; assay type: toxicity, organism-based; design: dose 30 mg/kg, route intraperitoneal; settings: in vivo
Procedure, shortened: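 Male albino CF No. 1 mice, compound ip in saline or 0.5% methylcellulose. Rotarod: 1-inch knurled rod at 6 rpm. Toxicity is failure to stay on the rod for 1 min on three successive attempts. Expressed as toxic/tested.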

[8] = test system: Mus musculus; test: Neurotoxicity in albino CF1 mouse assessed as minimal motor impairment at 300 mg/kg, ip after 4 hrs by rotorod test; assay type: toxicity, organism-based; design: dose 300 mg/kg, route intraperitoneal; settings: in vivo
Procedure, shortened: (§2)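 Rotarod in male CF No. 1 mice after ip dosing (30, 100, 300 mg/kg; saline or 0.5% methylcellulose) at 15–240 min. Knurled plastic rod, 1-inch diameter, 6 rpm. Toxicity means failing to stay on for 1 min on three successive attempts. Recorded as toxic/tested.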

[9] = test system: Mus musculus; test: Neurotoxicity in albino CF1 mouse assessed as minimal motor impairment at 300 mg/kg, ip after 0.5 hr by rotorod test; assay type: toxicity, organism-based; design: dose 300 mg/kg, route intraperitoneal; settings: in vivo; procedure, shortened: as §2
[10] = test system: Mus musculus; test: Neurotoxicity in albino CF1 mouse assessed as minimal motor impairment at 100 mg/kg, ip after 4 hrs by rotorod test; assay type: toxicity, organism-based; design: dose 100 mg/kg, route intraperitoneal; settings: in vivo; procedure, shortened: as §2
[11] = test system: Mus musculus; test: Neurotoxicity in albino CF1 mouse assessed as minimal motor impairment at 100 mg/kg, ip after 0.5 hr by rotorod test; assay type: toxicity, organism-based; design: dose 100 mg/kg, route intraperitoneal; settings: in vivo; procedure, shortened: as §2
[12] = test system: Mus musculus; test: Anticonvulsant activity in albino CF1 mouse assessed as protection against maximal electroshock-induced seizures at 30 mg/kg, ip after 0.5 hr; assay type: functional, organism-based; design: dose 30 mg/kg
Procedure, shortened: (§3)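 Male albino CF No. 1 mice, 18–25 g. Compound in saline or 0.5% methylcellulose, ip. Seizures elicited by 60-cycle alternating current maximal electroshock. Result expressed as animals protected/animals tested.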

[13] = test system: Mus musculus; test: Anticonvulsant activity in albino CF1 mouse assessed as protection against maximal electroshock-induced seizures at 30 mg/kg, ip after 4 hrs; assay type: functional, organism-based; design: dose 30 mg/kg; procedure, shortened: as §3
[14] = test system: Mus musculus; test: Anticonvulsant activity in albino CF1 mouse assessed as protection against maximal electroshock-induced seizures at 300 mg/kg, ip after 4 hrs; assay type: functional, organism-based; design: dose 300 mg/kg
Procedure, shortened: (§4)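 Male albino CF No. 1 mice (18–25 g) dosed ip at 30, 100 and 300 mg/kg in saline or 0.5% methylcellulose, tested 15, 30, 60 and 240 min after dosing. Maximal electroshock seizures elicited with 60-cycle alternating current. Scored as animals protected/animals tested, small qualitative groups.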

[15] = test system: Mus musculus; test: Anticonvulsant activity in albino CF1 mouse assessed as protection against maximal electroshock-induced seizures at 300 mg/kg, ip after 0.5 hr; assay type: functional, organism-based; design: dose 300 mg/kg; procedure, shortened: as §4
[16] = test system: Mus musculus; test: Anticonvulsant activity in albino CF1 mouse assessed as protection against maximal electroshock-induced seizures at 100 mg/kg, ip after 4 hrs; assay type: functional, organism-based; design: dose 100 mg/kg; procedure, shortened: as §4
[17] = test system: Mus musculus; test: Anticonvulsant activity in albino CF1 mouse assessed as protection against maximal electroshock-induced seizures at 100 mg/kg, ip after 0.5 hr; assay type: functional, organism-based; design: dose 100 mg/kg; procedure, shortened: as §4
[18] = test system: Mus musculus; test: Anesthetic activity in […] assessed as latency in response to thermal stimuli administered as 2% solution, sc measured after 15 mins by modified tail immersion test; assay type: functional, albino CF1
[19] = test system: Mus musculus; test: Anesthetic activity in albino CF1 mouse assessed as latency in response to thermal stimuli administered as 1% solution, sc measured after 15 mins by modified tail immersion test; assay type: functional
Procedure, shortened: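 Male Albino Swiss (CD-1) mice, 6-8 per group, tested at 1% and 2% compound concentration. Tail distal 3 cm immersed in water at 50 ± 0.5 °C 15 min after treatment. Tail-withdrawal latency recorded with a 20 s cutoff. Value is % difference in latency vs vehicle-treated mice. Mean ± SEM, Student's t-test.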

[20] = test system: Mus musculus; test: […] activity in ip dosed albino CF1 mouse assessed as inhibition of phenylbenzoquinone-induced writhing administered after 30 mins prior challenge; assay type: functional
Procedure, shortened: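 Male Albino Swiss (CD-1) mice, 6-8 per dose. Compound given ip in 0.5% methylcellulose. 30 min later, 0.25 ml of 0.02% phenylbenzoquinone injected. After 5 min, writhes counted over 10 min. % effect = (vehicle mean − drug mean)/vehicle mean × 100. ED50 derived; Student's t-test.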

[21] = test system: Mus musculus; test: Analgesic activity in albino CF1 mouse assessed as inhibition of heat-induced paw licking or jumping behaviour administered after 30 mins prior heat challenge by hot plate method; assay type: functional
[22] = test system: Mus musculus; test: Neurotoxicity in albino CF1 mouse assessed as minimal motor impairment at 100 mg/kg, ip after 1 hr by rotorod test; assay type: toxicity, organism-based; design: dose 100 mg/kg, route intraperitoneal; settings: in vivo; procedure, shortened: as §2
[23] = test system: Mus musculus; test: Neurotoxicity in albino CF1 mouse assessed as minimal motor impairment at 100 mg/kg, ip after 0.25 hr by rotorod test; assay type: toxicity, organism-based; design: dose 100 mg/kg, route intraperitoneal; settings: in vivo; procedure, shortened: as §2
[24] = test system: Mus musculus; test: Anticonvulsant activity in albino CF1 mouse assessed as protection against maximal electroshock-induced seizures at 100 mg/kg, ip after 1 hr; assay type: functional, organism-based; design: dose 100 mg/kg; procedure, shortened: as §4
[25] = test system: Mus musculus; test: Anticonvulsant activity in albino CF1 mouse assessed as protection against maximal electroshock-induced seizures at 100 mg/kg, ip after 0.25 hr; assay type: functional, organism-based; design: dose 100 mg/kg; procedure, shortened: as §4

Cl.O=C1OCCC1NC1CCCCC1 (racemic)
active: Activity [2]
inactive: Activity [1] | Activity [3] | Activity [4] | Activity [5] | Activity [6] | Activity [12] | Activity [13] | Activity [14] | Activity [15] | Activity [16] | Activity [17]
Toxic: Activity [7]
Non-toxic: Activity [8] | Activity [9] | Activity [10] | Activity [11]

COc1ccccc1N1CCN(C2CCOC2=O)CC1 (racemic)
inactive: Activity [6] | Activity [14] | Activity [16] | Activity [24] | Activity [17] | Activity [25]
0.7 mg/kg: ED50 [21]
0.3 mg/kg: ED50 [20]
Toxic: Activity [9]
152%: Activity [18]
active: Activity [15]
Non-toxic: Activity [8] | Activity [10] | Activity [22] | Activity [11] | Activity [23]
97%: Activity [19]

CC1CC(N2CCN(c3ccccc3)CC2)C(=O)O1 (mixture of isomers)
Non-toxic: Activity [8] | Activity [10] | Activity [22] | Activity [11] | Activity [23]
active: Activity [15]
Toxic: Activity [9]
inactive: Activity [6] | Activity [14] | Activity [16] | Activity [24] | Activity [17] | Activity [25]

NC(=O)c1ccccc1OC1CCOC1=O (racemic)
inactive: Activity [1] | Activity [2] | Activity [3] | Activity [4] | Activity [5] | Activity [6] | Activity [14] | Activity [15] | Activity [16] | Activity [17]
7.9 mg/kg: ED50 [20]
Non-toxic: Activity [8] | Activity [9] | Activity [10] | Activity [11]

O=C1OCCC1N1CCC(Cc2ccccc2)CC1 (racemic)
active: Activity [15]
Non-toxic: Activity [10] | Activity [22] | Activity [11] | Activity [23]
inactive: Activity [6] | Activity [14] | Activity [16] | Activity [24] | Activity [17] | Activity [25]
Toxic: Activity [8] | Activity [9]

C/C(NCc1ccccc1)=C1\CCOC1=O
active: Activity [15]
Non-toxic: Activity [8] | Activity [9] | Activity [10] | Activity [22] | Activity [11] | Activity [23]
inactive: Activity [6] | Activity [14] | Activity [16] | Activity [24] | Activity [17] | Activity [25]

O=C1OCCC1N1CCN(c2ccccc2)CC1 (racemic)
2.4 mg/kg: ED50 [20]
Non-toxic: Activity [8] | Activity [10] | Activity [22] | Activity [23]
146%: Activity [18]
102%: Activity [19]
4 mg/kg: ED50 [21]
Toxic: Activity [9] | Activity [11]
inactive: Activity [6] | Activity [14] | Activity [16] | Activity [24] | Activity [17] | Activity [25]
active: Activity [15]
